# Compound activity (PubChem)
# Only some compounds are listed: those with a hit (about 4.8% of all), similar ones and a draw of the others.
# WT yeast gro inh: growth inhibition of WT yeast, mitochondrial fusion screen; mitochondrial fusion phenotypic screen, WT strain; inhibition, % at 10 µM; 190,000 compounds, 2.1% hits; in the data active = inhibition above about 58%; tested in S. cerevisiae
# Mot1-301 SUMO: SUMOylation pathway inhibition by Mot1-301 growth rescue. S. cerevisiae Mot1-301 growth rescue, ATP luminescence, 38.5C; percent above DMSO median, 100 means doubled. growth rescue, % at 18.8 µM. 320,000 compounds, 1% hits. AID 2716;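 active = every valid replicate shows activation above 250% relative to neutral control wells; inactive = the rest, any valid replicate at or below 250%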;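 also: OY570 slx delta 5 strain wells were the positive control but not used for scaling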
# CSC inhib: blocks cancer stem cells; cancer stem cell-like cells viability, luminescence; inhibition, % at 7.5 µM; 300,000 compounds, 1.1% hits; in the data active = inhibition above about 75%; tested in HMLE shEcad cells
# Beta apoptosis: beta cell apoptosis inhibition; 300,000 compounds, 0.8% hits; INS-1E cytokine-induced death, ATP luminescence, 48 h; percent of positive-control rescue, neutral wells zero; protection from apoptosis, % (test concentration not listed);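 active = Every replicate reaches about 75%, or at least half do and their mean reaches it too, limit read from the data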;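 also: 0% = cytokine-treated negative control wells and 100% = positive control rescue; higher means more ATP so stronger rescue from cytokine killing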
# Efflux pump mplx: inhibitors of Candida antifungal efflux pumps expressed in yeast | S. cerevisiae Candida pump triplex, Nile Red efflux | 330,000 compounds, 0.44% hits | AID 485275 | inhibition, % at 10 µM;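 active = plate passing quality check with inhibition over a set limit, or well fluorescence over plate mean plus 4 SD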;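 also: Nile Red retained in pooled yeast measured as flow cytometry median fluorescence; 0% = buffer negative control and 100% = Enniatin B positive control; higher means more Nile Red kept so more efflux inhibition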
# T cruzi repl: T. cruzi replication inhibition; 300,000 compounds, 1.4% hits; inhibition, % (concentration not given with the values); T. cruzi beta-gal in NIH3T3, luminescence, 90 h;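 active = mean inhibition across valid replicates above about 55%, limit read from the data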;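 also: signal also drops with host cell toxicity which is not excluded here; 0% = plate median of DMSO wells and 100% = zero luminescence signal; higher percent means less beta-gal luminescence so fewer parasites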
#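 System – NIH/3T3 host cells with β-galactosidase reporter T. cruzi · Doses – single 50 nL compound addition per well in DMSO · Reagent – 5000 T. cruzi trypomastigotes/well · Medium – Low-serum DMEM with 2% FBS · Timing – ≥90 h infection period, 3 h prior cell attachment · Evaluation – parasite load inhibition, % · Technique – GalScreen luminescence, 60 min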
# * = called active by the depositor; x = no result shown.
SMILES,WT yeast gro inh,Mot1-301 SUMO,CSC inhib,Beta apoptosis,Efflux pump mplx,T cruzi repl
O=c1c2c3c(sc2nc2n1CCC2)CCCCC3,19,-10,-8,-7,0,11
Cc1cc(Oc2ccc(C(C)(C)C)cc2)nc(N2CCOCC2)n1,75*,-7,25,2,0,18
CCn1c(SCC(=O)Nc2nccs2)nnc1-c1ccccn1,x,8,-6,1,0,-2
Fc1ccc(-[n+]2nc(Nc3ccccc3)sc2-c2c3ccccc3cc3ccccc23)cc1,x,-6,103*,67,0,49
O=C(CCCc1ccccc1)NCCS(=O)(=O)N1CCN(c2ccccc2F)CC1,x,87,-12,4,0,-7
COc1ccc2c(c1)c(CC(=O)Nc1ccc(C)cc1)c(C)n2C(=O)c1ccc(Cl)cc1,-2,3,58,41,0,56*
COC(=O)c1c(C)[nH]c(O)c1C=Nc1ccc(C(C)C)cc1,24,7,23,5,0,58*
O=C(Nc1ccc(-n2ccc(C(F)(F)F)n2)cc1)Nc1cccc(Cl)c1,x,5,44,116*,0,62*
O=C1c2ccccc2C(Nc2ccc(F)cc2F)N1CCN1CCOCC1 (configuration not stated),4,-7,-13,-5,0,7
CN(C)CCCNc1ccc(-c2cc(Nc3cccc(Cl)c3)ncn2)cn1,x,0,81*,13,0,49
COc1cc(NC(=O)C2CCCN2S(=O)(=O)c2ccc3c(c2)CC(C)N3C(C)=O)cc(OC)c1 (configuration not stated),x,16,6,x,0,4
O=C(/C=C\c1ccco1)Nc1nc(-c2ccccc2)cs1,21,295,x,x,0,14
O=C(OCC(=O)c1c[nH]c2ccccc12)c1ccc([N+](=O)[O-])s1,97,22,0,-2,0,61*
COc1cccc(CNc2ccc([N+](=O)[O-])cc2Cl)c1O,31,67,-11,-1,0,-3
O=C(CSc1nnc(Cn2nnc3ccccc32)o1)N(Cc1ccc(Cl)cc1)c1ccccc1,0,4,16,99*,0,17
O=C(Nc1cccc([N+](=O)[O-])c1)Nc1ccc2c(c1)CCC2,x,19,-3,36,0,57*
COC(=O)c1ccc(NC(=O)CCN2CCN(Cc3ccccc3)CC2)cc1,-19,99,7,-8,0,65*
CN1CCN(C2=Cc3ccccc3Sc3cc(F)ccc32)CC1,94*,3,18,-2,0,25
Cc1ccccc1NC(=O)CSc1n[nH]c(-c2ccccn2)n1,x,1,15,8,0,-40
O=C(O)c1ccc(C(=O)C(=O)c2ccccc2)cc1,x,-12,x,3,0,-1
CC(=O)c1c(C)[nH]c(C(=O)OCC(=O)Nc2ccc(C)cc2[N+](=O)[O-])c1C,18,55,-8,123*,0,-4
Cn1cnc2c(=O)[nH]cc([N+](=O)[O-])c21,-5,-16,-5,3,0,-15
COC(=O)c1cn(N(C)c2ncc(C(F)(F)F)cc2Cl)c(=O)c2ccccc12,72*,-11,x,3,0,6
COc1ccc(NC(=O)C2CCCN2C(=O)Nc2ccc(OC)cc2)cc1 (configuration not stated),x,x,x,x,x,-4
Cc1ccc2oc(=O)cc(CN3CCCCC3)c2c1,x,-6,-7,-2,0,-4
SMILES,WT yeast gro inh,Mot1-301 SUMO,CSC inhib,Beta apoptosis,Efflux pump mplx,T cruzi repl
CCn1nc(C)c(C(=O)Nc2cc(Oc3cc(C)cc(C)c3)cc([N+](=O)[O-])c2)c1C,69*,7,71,14,0,26
c1ccc(COc2ccc(OCCCCN3CCCCC3)cc2)cc1,25,268,19,-1,0,38
CCOC(=O)C1=C(C)NC(=O)NC1c1ccc([N+](=O)[O-])o1 (configuration not stated),x,6,-14,2,0,26
Cc1nnc(NC(=O)c2ccc(S(=O)(=O)C(F)F)cc2)s1,x,15,-1,7,0,-10
CCC(=O)NC(c1ccccc1OC)c1ccc2cccnc2c1O (configuration not stated),-12,-16,93*,109*,0,60*
CCOC(=O)N1CCN(Cc2cc(Cl)c3cccnc3c2O)CC1,3,-3,19,103*,0,44
Fc1ccc(C(CCNCc2cccs2)c2ccco2)cc1 (configuration not stated),x,-13,-2,-10,0,-4
COc1ccc(-c2oc3ccc(N4CCOCC4)cc3c2C#CCO)cc1,x,10,97*,x,0,28
O=C(CSc1nnc(NC(=O)c2c(F)cccc2F)s1)NCc1ccc(F)cc1,x,670*,-3,x,0,-12
CCOC(=O)C1C(c2ccc(O)c(OC)c2)NC(=S)NC1(O)C(F)(F)F (configuration not stated),4,17,-8,-5,0,-13
O=C(CSCc1ccccc1)N/N=C/c1ccccc1OCc1ccccc1,44,0,-3,0,0,-9
CC(C)CN(CCCNC(=O)CN1C(=O)COc2ccc(S(=O)(=O)N3CCCC3)cc21)CC(C)C,4,2,-8,-1,0,3
COc1ccc(-c2cc(C(=O)NCCN3CCOCC3)c3ccccc3n2)cc1OC,x,-1,-16,4,0,-5
Cc1ccc(S(=O)(=O)Nc2ncnc3sc(C)c(C)c23)cc1,x,18,x,-3,0,x
Cc1cccc2c1Sc1ccc(Cl)cc1CC2N1CCNCC1 (configuration not stated),x,-26,102*,x,0,63*
Cc1[nH]c2c(C)cccc2c(=O)c1CN1CCCCCC1,x,-31,4,-1,0,32
COc1ccc(C(=O)NCc2ccc3c(c2)CCO3)cc1,x,431,-3,-8,0,7
COC(=O)c1cc(Nc2cc(C)c3c(O)cccc3n2)cc(C(=O)OC)c1,x,3,45,6,0,15
Cc1ccc(-c2nn(-c3ccccc3)cc2CNCc2ccccc2)cc1,81,-4,73,-2,0,62*
Cc1ccc(CNC(=O)C2CCCN(S(=O)(=O)N3CC(C)CC(C)C3)C2)cc1 (configuration not stated),x,22,-3,0,0,-3
O=C(Nc1nccs1)c1nc(-c2ccccc2)n(-c2ccccc2)n1,x,314*,-10,2,0,2
CC1(C)C2CCC1(CS(=O)(=O)N1CCC(C(=O)O)CC1)C(=O)C2 (configuration not stated),x,40,-16,-8,0,-9
Fc1ccc(NC(=S)Nc2nccs2)cc1,73,3,19,43,0,66*
COc1cccc2cc(C(=O)N3CCc4ccccc43)c(=O)oc12,83*,198,14,-1,0,-6
